Reference: ChEMBL document CHEMBL2176871, “Development of ligands at γ-aminobutyrric acid type A (GABAA) receptor subtype as new agents for pain relief” (Bioorg Med Chem, 2011)
Calls of active or inactive are those of the source.

How the values were obtained:
[1] = test system: Mus musculus; assay: Antihyperalgesic activity against streptozotocin-induced hyperalgesia in Swiss albino mouse […] assessed as licking latency time at 30 mg/kg, po after 60 mins by hot plate test (reference value: 9.2 +/- 0.8 secs); assay type: functional
[2] = test system: Mus musculus; assay: Anxiolytic-like activity in Swiss albino mouse at 10 to 30 mg/kg, po after 30 mins by light/dark box test; assay type: functional, organism-based
Outline: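 Male Swiss mice tested in a two-compartment light/dark box. Transfers between compartments and time spent in the lit side recorded. Compound given po 30 min before testing, in 10 ml/kg; flumazenil given i.p. for antagonism; 8 mice per group.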

[3] = test system: Mus musculus; assay: Antihyperalgesic activity Swiss albino mouse […] assessed as licking latency time at 30 mg/kg, po after 60 mins by hot plate test (reference value: 17.9 +/- 1.1 secs); assay type: functional
Outline: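 Hot plate at 52.5 ± 0.1 °C in non-diabetic male Swiss mice. Latency to licking of fore or hind paws was timed before dosing and every 15 min up to 60 min after oral dosing. Mice with pretest latencies below 12 s or above 18 s were excluded. Cut-off was 45 s.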

[4] = test system: Mus musculus; assay: Antihyperalgesic activity against streptozotocin-induced hyperalgesia in Swiss albino mouse […] assessed as licking latency time at 30 mg/kg, po after 30 mins by hot plate test (reference value: 9.2 +/- 0.8 secs); assay type: functional
[5] = test system: Rattus norvegicus; assay: Antinociceptive activity in Sprague-Dawley rat mononeuropathy pain model assessed as increase in injured paw pressure at 60 mg/kg, po after 30 mins by paw pressure test relative to non-treated control; assay type: functional
Outline: (§1)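 Chronic constriction injury: loose ligatures placed on the common sciatic nerve under chloral hydrate; contralateral sham dissection. Tested 14 days after surgery. Paw pressure applied at 32 g/s; threshold taken as the force causing the first struggle; cut-off 250 g; pretest outliers (<40 g or >75 g) excluded. Oral dosing in 10 ml/kg; read at 15, 30 and 45 min; compared with a CMC-treated group.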

[6] = test system: Rattus norvegicus; assay: Antinociceptive activity in Sprague-Dawley rat mononeuropathy pain model assessed as increase in injured paw pressure at 10 mg/kg, po after 45 mins by paw pressure test relative to non-treated control; assay type: functional; outline: as §1
[7] = test system: Rattus norvegicus; assay: Antinociceptive activity in Sprague-Dawley rat mononeuropathy pain model assessed as increase in injured paw pressure at 10 mg/kg, po after 30 mins by paw pressure test relative to non-treated control; assay type: functional; outline: as §1
[8] = test system: Rattus norvegicus; assay: Antinociceptive activity in Sprague-Dawley rat mononeuropathy pain model assessed as increase in injured paw pressure at 10 mg/kg, po after 15 mins by paw pressure test relative to non-treated control; assay type: functional; outline: as §1
[9] = test system: Rattus norvegicus; assay: Toxicity in Sprague-Dawley rat mononeuropathy pain model assessed as effect on contralateral paw pressure at 60 mg/kg, po after 15 mins by paw pressure test; assay type: organism-based; parameters: dose 60 mg/kg, route oral; conditions: in vivo, 0.25 h
Outline: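 Same sciatic-ligation rat model, 14 days after surgery. Threshold measured on the non-operated contralateral hind paw by analgesimeter at 32 g/s; first-struggle endpoint; 250 g cut-off; pretest rats outside 40–75 g rejected. Compound given po in 10 ml/kg; readings at 15, 30 and 45 min.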

For `Cc1cnn2c1n[n+]([O-])c1ccc(OCc3ccccc3)cc12`, the Time [1] was 15.7 s, the Activity [2] was “Active” and the Time [3] was 17.2 s. The Time [4] was 17.6 s, the Activity [5] was 40.8 g and the Activity [6] was 30.4 g. It also gave an Activity [7] of 40.1 g, an Activity [8] of 48.7 g and an Activity [9] of 59.9 g.
